Dynein cargo inh = inhibitors of GR-EGFP nuclear translocation, primary screen, dynein cargo transport inhibitor project, imaging, high-content, 3617.4 mouse cells | AID 1381, 2008 | 220,000 tested, 0.47% active | z-score, hits read low | test concentration mostly 20 µM; stimulated with dexamethasone, 1 µM; stronger effect = lower value;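 active = plate z-score of nuclear minus cytoplasmic receptor signal below a set negative limit, without overly bright fluorescence or cell loss, cut at about -3.5 in these data, passing the limit was not always enough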;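 note: z-score of nuclear minus cytoplasmic ring GR-EGFP intensity difference per well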
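medium = tetracycline-free induction medium containing charcoal-stripped FBS | also added = 1.0 µM final dexamethasone stimulus | schedule = 48 h induction, 1 h compound, 30 min dex at 37 °C | technique = fixed, Hoechst-stained cells imaged at 10x for EGFP | measure = GR-EGFP nuclear translocation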
CHOP UPR activ = activators of apoptotic CHOP UPR arm, primary screen, cell-based, CHO-CHOP luciferase reporter, luminescence, uHTS. UPR activation; percent of tunicamycin response over DMSO baseline. activation, % at 10 µM. 330,000 tested, 0.34% active;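 active = at 10 µM dose, activation of 40% or more, normalized to positive control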
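Test system: CHO-CHOP cells, stable luciferase reporter of PERK-eIF2a-CHOP signalling | Quantity: 500 CHO-CHOP cells per well | Buffer or medium: F12 plus 10% serum | Compound dosing: 10 µM single point, 0.5% DMSO | Schedule: 6 h compound treatment, 37 °C | Signal: Luciferase luminescence | Control set: Tunicamycin high control, DMSO low control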
XBP1 UPR activ = activators of adaptive XBP1 UPR arm, primary screen, cell-based, CHO-XBP1 luciferase reporter, luminescence, uHTS | IRE1-XBP1 UPR activation; percent of tunicamycin response, DMSO as zero | activation, % at 20 µM | 330,000 tested, 0.33% active;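 active = versus positive control, 20 µM dose yields 30% or more activation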
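Material: CHO cell line with stable XBP1 luciferase reporter; buffer or medium: F12 medium containing 10% fetal bovine serum; compound: single point, 20 µM final compound, 1% DMSO; incubation: 6 h treatment, 37 °C; measured by: glow luminescence from Steady-Glo reagent; evaluation: activation, % of tunicamycin; control set: tunicamycin high, DMSO low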
CHOP inhibitor = inhibitors of CHOP promoter induction, primary screen, cell-based, unfolded protein response, luciferase reporter. inhibition, % at 10 µM. CHO-K1 CHOP-promoter luciferase, tunicamycin-induced, 15-18 h. 220,000 tested, 3.8% active;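 active = compounds that reduced the stress-induced luciferase reporter signal by more than about 70% of percent inhibition, limit read from the data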
T cruzi repl = inhibitors of intracellular T. cruzi growth, primary screen, luminescence, NIH3T3 host cells. T. cruzi beta-gal in NIH3T3, 90 h. inhibition, % (concentration not given with the values). 300,000 tested, 1.4% active;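 active = mean inhibition across valid replicates above about 55%, limit read from the data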;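 note: signal also drops with host cell toxicity which is not excluded here; higher percent means less beta-gal luminescence so fewer parasites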
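Assay system: NIH/3T3 host cells with β-galactosidase reporter T. cruzi; input: 5,000 host fibroblasts per well; compound: single 50 nL compound addition per well in DMSO; timing: ≥90 h infection period, 3 h prior cell attachment; measured by: GalScreen β-gal luminescence, detergent lysis, 60 min; evaluation: percent inhibition of parasite-derived β-gal signal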
Lmaj promast = Leishmania major promastigote growth inhibition, primary screen. AID 1063, 2008. 200,000 tested, 9% active. inhibition, % at 10 µM. Leishmania major promastigotes, resazurin fluorescence viability; in the data active = inhibition above about 50%;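 note: promastigotes grown with compound for 44 hours at 28 °C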
Hits are given with their value; . = inactive; / = no result shown. The sample as a whole holds a higher share of hits than the screen did.

SMILES | Dynein cargo inh | CHOP UPR activ | XBP1 UPR activ | CHOP inhibitor | T cruzi repl | Lmaj promast
COc1ccc(C(=O)CC(=O)C(=O)Nc2cc(C)ccc2C)cc1 | / | . | . | / | . | /
CC1CCN(c2ccc(NC(=O)c3ccc([N+](=O)[O-])o3)cc2)CC1 | / | . | . | / | 71.6 | /
COc1ccc(/C=C/C(=O)c2ccc(C)c([N+](=O)[O-])c2)cc1O | . | . | . | . | . | 100
CC1Cc2ccccc2N1c1ncnc2c1nnn2Cc1ccccc1 (configuration not stated) | . | . | . | 73 | . | .
COC(=O)c1ccc2c(=O)[nH]c(CSc3nc(C)cs3)nc2c1 | . | . | . | . | . | .
CC(=O)c1sc2nsc(SCCN3CCCCC3)c2c1N | . | . | . | . | . | /
Cc1ccccc1NC(=O)COC(=O)c1ccc(S(=O)(=O)N2CCCC2)cc1 | / | . | . | / | / | /
Cc1noc(C)c1CS(=O)(=O)c1ccc([N+](=O)[O-])cc1 | . | . | . | . | . | .
CCOC(=O)N1CCN(C(=O)C2CCCCC2)CC1 | . | . | . | . | . | .
CCCc1cc(-c2ccc3c(c2)COc2c4ccccc4nn2-3)on1 | / | . | . | / | . | /
COc1ccc(CCNC(=O)c2cc3c(=O)n4ccccc4nc3n(C3CCCCC3)c2=N)cc1 | / | . | . | / | 60.0 | /
CCc1ccc(NC(=O)NCC2CCN(c3ccc(OC)cc3)C2)cc1 (configuration not stated) | . | . | . | . | . | /
Cc1cc(C)nc(N2CCCC(C(=O)NCc3cccc(C(F)(F)F)c3)C2)n1 (configuration not stated) | . | . | . | 83 | . | .
Cc1cc2ccccn2c1C(=O)c1cccc([N+](=O)[O-])c1 | . | . | . | . | . | .
C=C1/C=C(\C)[C@](C)(O)C[C@H](O)CC(=O)[C@H](O)[C@@H](O)[C@H](C)C[C@H](C)OC(=O)/C(C)=C/CC/C=C/[C@@H]2O[C@H]2C[C@H](C)C1 | / | . | . | / | / | /
Cc1cc(C)c(CN2CCN(C(=O)Cn3cnc(C(=O)Nc4ccc(C)c(C)c4)n3)CC2)c(C)c1 | / | . | . | / | / | /
CCCCCc1ccc(OCCCC[n+]2cccc(C)c2)c(CCCCC)c1 | . | . | . | 89 | . | 101
Cn1cnc(C(=O)NCc2ccccc2)c1C(=O)NCc1ccccc1 | / | . | . | / | / | /
Cc1cccc(NC(=O)COc2coc(CN3CCN(c4ccccc4)CC3)cc2=O)c1C | / | . | . | / | . | /
COc1ccc2ncc(S(=O)(=O)c3ccccc3)c(N3CCN(c4ccccc4)CC3)c2c1 | . | . | . | . | . | 99.1
Cc1ccc(C2CC(c3cccs3)=NN2C(=O)CSc2nc(=O)n3ccc(C)cc3n2)cc1 (configuration not stated) | / | . | . | / | 60 | /
Cc1c2c(n3c(nc4ccccc43)c1C#N)N(CCN(C)C)CC2 | . | . | . | . | 70 | .
Cc1ccc(Cn2ccc(-c3cnc(-c4ccccc4)s3)n2)cc1 | . | . | . | 87 | . | .
Cn1c(SCC(=O)N2CCc3ccccc3C2)nnc1-c1ccncc1 | . | . | . | . | . | .
COc1ccc(-c2c(C)nn3c(N)c(C#N)cnc23)cc1OC | . | . | . | . | . | .
SMILES | Dynein cargo inh | CHOP UPR activ | XBP1 UPR activ | CHOP inhibitor | T cruzi repl | Lmaj promast
CC1=CC(=C(C#N)c2nc3ccccc3s2)C=C(C)N1c1ccc(F)cc1 | . | . | . | . | . | .
CC(C)CCOc1ccc(C(=O)NN2C(=O)NC3(CCCCC3)C2=O)cc1 | / | . | . | / | . | /
CC(NC(=O)CN1C(=O)NC(Cc2ccccc2)(Cc2ccccc2)C1=O)C12CC3CC(CC(C3)C1)C2 (configuration not stated) | . | . | . | 84 | 61 | .
C=C(C)[C@@H]1CC=C(CN2CCC(CCOC)(C(=O)OCC)CC2)CC1 | . | . | . | . | / | 79
CCOC(=O)C(CC(=O)O)=C(c1ccccc1)c1ccccc1 | / | . | . | / | . | /
CCOc1[nH]n(-c2ccccc2)c(=O)c1C=Nc1ccc(C)cc1 | . | . | . | 77 | . | .
CCOc1ccc(CN2CCN(Cc3cccc4c3OCO4)CC2CCO)cc1 (configuration not stated) | . | . | . | . | 97 | 77
